Shown are actives, neighbours in structure and some others; about 2.6% of the full set was active somewhere.
ABCB6 inh 2 – ABCB6 transporter inhibitors, primary screen, K562-ABCB6 cells, flow cytometry, MLPCN library. ATP-binding cassette sub-family B member 6 (Homo sapiens), Q9NP58. K562-ABCB6 porphyrin accumulation, 1 h; active compounds read low. fluorescence ratio to DMSO, % at 10 µM. actives 0.19% (n = 360,000);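 active = fluorescence ratio to DMSO below 75%, the collection mean minus 3 SD; inconclusive = too few cells collected in the well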;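 note: signal is porphyrin accumulated inside mitochondria; 100% equals median channel fluorescence of DMSO control wells; lower ratio means ABCB6 inhibition with less porphyrin fluorescence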
MC4R antag cAMP – MC4R antagonists of cAMP signaling, primary screen, cell-based, TR-FRET, antagonist arm of biased-ligand search; MC4R-expressing cells, MTII-stimulated cAMP, LANCE TR-FRET; actives 0.48% (n = 360,000); inhibition, % at 6.5 µM;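 active = inhibition above its plate's cutoff, the mean of tested wells on that plate plus 3 SD, cut at about 29% in these data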;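 note: 0% = Melanotan II alone and 100% = Melanotan II plus saturating MCL0020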
Target sequence (P32245 whole entry, looked up): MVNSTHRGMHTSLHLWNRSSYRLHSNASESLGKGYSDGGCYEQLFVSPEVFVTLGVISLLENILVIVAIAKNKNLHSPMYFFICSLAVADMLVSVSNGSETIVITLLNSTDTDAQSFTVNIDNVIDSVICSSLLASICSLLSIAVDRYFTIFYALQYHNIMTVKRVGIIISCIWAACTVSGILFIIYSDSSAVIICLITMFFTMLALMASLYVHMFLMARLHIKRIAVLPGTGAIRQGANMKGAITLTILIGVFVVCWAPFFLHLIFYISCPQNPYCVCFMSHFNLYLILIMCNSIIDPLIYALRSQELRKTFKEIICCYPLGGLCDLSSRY
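Test system: U2OS cells stably expressing human melanocortin 4 receptor (MC4R); also added: Melanotan II challenge; compound: 6.5 µM single dose; timing: 30-min compound preincubation, 1-h Melanotan II challenge, 1-h detection, room temperature; signal: Eu-cAMP/anti-cAMP TR-FRET, emission 671 nm; repeats: one well per compound, no replicates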
iPSC survival up – enhancers of single-cell hiPSC survival, primary screen, ATPlite luminescence; 100% = ROCK inhibitor wells, 0% = DMSO; survival enhancement, % at 20 µM; actives 0.044% (n = 360,000); in the data active = survival enhancement above about 18%;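 note: cells exposed to compounds for 16 hours before the ATP read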
Exocytosis inh – LAMP-1 surface exposure blockers, TALL-104 cells – cell-based, flow cytometry, MLPCN library, primary screen | inhibition, % at 10 µM | actives 0.66% (n = 360,000) | TALL-104 LAMP-1 surface exposure; cells stimulated with thapsigargin and PMA | AID 651702, 2012;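 active = inhibition above about 55%, limit read from the data; inconclusive = no clear call, values can overlap the other calls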
MC4R ag barr – MC4R agonists recruiting beta-arrestin, primary screen, cell-based, luminescence, agonist arm of biased-ligand search. AID 540308, 2011. actives 0.98% (n = 360,000). activation, % at 8.9 µM. U2OS MC4R beta-arrestin complementation; percent of melanotan II response, DMSO zero;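 active = activation above a per-plate cutoff, the mean activation of sample wells on that plate plus 3 SD, cut at about 8% in these data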
Tb MetRS inh – T. brucei MetRS inhibitors, primary screen, biochemical, luminescence; methionyl-tRNA synthetase (Trypanosoma brucei brucei); purified T. brucei MetRS, ATP depletion, Kinase-Glo luminescence; inhibition, % at 11.9 µM; actives 0.4% (n = 360,000);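 active = inhibition above a per-plate cutoff of the control wells' mean inhibition plus 3 SD, cut at about 5.5% in these data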;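 note: 0% = DMSO wells median and 100% = median of wells with control inhibitor compound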
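Material – parasite MetRS enzyme · Medium – HEPES-MgCl2-KCl buffer plus DTT, spermine, BSA, pyrophosphatase · Reagent – ATP, methionine and E. coli bulk tRNA substrates · Times – 15 min enzyme-compound preincubation, 2 h reaction, 10 min detection, 25 °C · Measured by – luminescence of leftover ATP · Evaluation – percent inhibition relative to median high and low control wells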
Active calls of the source: *; u = inconclusive.

SMILES	ABCB6 inh 2	MC4R antag cAMP	iPSC survival up	Exocytosis inh	MC4R ag barr	Tb MetRS inh
C[C@]12CC[C@@H]3c4ccc(OC(=O)c5ccccc5)cc4CC[C@H]3[C@@H]1CC[C@@H]2O	94	13	-2	60*	-1	0
Cc1ccc(NC2CCCN(C(=O)CCn3nccc3C)C2)cc1C (stereo unspecified)	101	11	0	-1	1	0
CC(C)c1ccc(S(=O)(=O)/N=C2/C=C(Sc3ncn[nH]3)C(=O)c3ccccc32)cc1	102	29*	-2	98*	-1	1
O=C(O)CCn1cc(/C=C/C(=O)c2ccc(Cl)cc2)c(-c2ccc(Br)cc2)n1	105	35*	0	6	-1	0
COc1ccc(Cc2nnc(SCC(=O)Nc3ccc(C)cc3C)[nH]c2=O)cc1	103	0	0	2	-1	0
O=C(Nc1nccs1)c1ccc(Cl)cc1[N+](=O)[O-]	99	3	-4	2	-2	0
O=C(c1ccccc1)N1N=C(c2cccs2)CC1c1ccccc1O (stereo unspecified)	89	-1	0	9	8.4*	-1
O=C(COc1ccc2ccccc2c1)Nc1cccnc1Cl	98	13	0	2	8.3*	0
CC(C)(C)OC(=O)CNC(=O)c1[nH]cnc1C(=O)NCCCCCNC(=O)OC(C)(C)C	74*	12	-1	-3	0	0
COc1cccc(/C=N/NC(=O)c2[nH]nc3c2CCc2ccccc2-3)c1	103	-23	1	81*	-2	0
Cc1ccc(O)c(C(=O)CC(=O)c2ccc(C(C)(C)C)cc2)c1	95	2	0	3	12*	2
O=C(Cc1c(Cl)cccc1Cl)NCCc1ccc(Cl)cc1	100	3	-1	2	9.3*	0
CCN=C1S/C(=C\c2ccc(-c3cccc(C(=O)O)c3)o2)C(=O)N1CC	96	3	-2	2	-1	-1
CCC(C)[C@H]1COCCS(=O)(=O)N1Cc1ccc(Cl)cc1Cl (stereo partly specified)	99	-1	6	-3	0	0
COc1ccccc1CN(C)S(=O)(=O)c1cccs1	98	2	0	15	-2	-1
CCOc1ccc(Nc2nc(N)nc(CCl)n2)cc1	103	11	-1	60*	12*	0
Cc1cc(C)c2c(N)c(C(=O)Nc3ccccc3Cl)sc2n1	99	4	0	-5	8.4*	-1
COCc1ccc(-c2c(-c3ccsc3)sc3ccccc23)cc1	89	0	1	9	1	0
CCC(=C(c1ccc(OC)cc1)c1ccc(OC)cc1)c1cn(CC(O)CN(CCO)CCO)c2ccccc12 (stereo unspecified)	95	5	1	72*	1	0
Cc1cc(C)nc(N2CCCC(C(=O)Nc3cccc(Cl)c3)C2)n1 (stereo unspecified)	102	20	0	6	8.4*	0
O=C(c1nc(SCc2ccc([N+](=O)[O-])cc2)n2ccccc12)C(F)(F)F	100	16	0	-2	-1	0
O=C(Nc1ccc(F)cc1F)c1ccc2nc(N3CCOCC3)sc2c1	100	9	-1	0	-2	0
O=C(Cc1cccc2ccccc12)N/N=C/c1ccc(F)cc1	98	1	-1	-2	15*	0
Cc1ccc(OC(=O)CCC(=O)Nc2ccc(C)c(C)c2)cc1	93	0	-1	-1	-1	0
CC(C)c1ccc(NC(=O)COc2ccccc2)cc1	100	10	0	8	0	1
C#CCNC(=O)C1=C[C@H](c2coc3ccccc3c2=O)C[C@H](OCCCCO)O1	100	13	1	-1	1	0

Screens: PubChem, several laboratories
